Experimental data from ChEMBL document CHEMBL1137011, “Antagonists of the calcium receptor I. Amino alcohol-based parathyroid hormone secretagogues” (J Med Chem, 2009).
Calls of active or inactive are those of the source. The rule behind the calls is not given here.

Tests used:
[1] = Antagonist activity at human calcium receptor 1 expressed in HEK293 4.0-7 cells assessed as inhibition of extracellular calcium-induced increase in intracellular calcium level by FLIPR assay; assay type: functional, cell-based
Summary of the method: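 HEK293 cells stably expressing human CaR, seeded 15K cells/well and grown 48 h at 37 °C. Loaded 45 min at 37 °C with Fluo4 (2 µM final) and probenecid (2.5 mM final) in HBSS with 0.75 mM Ca. Compound (top 25 µM final) was added 5 min at room temperature, then EC80 CaCl challenge, with FLIPR fluorescence read for 65 s.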

[2] = target: T1, Extracellular calcium-sensing receptor (Homo sapiens, UniProt P41180); experiment: Binding affinity to human parathyroid calcium receptor 1 expressed in HEK293 4.0-7 cells by radioligand binding assay; assay type: cell-based
T1 sequence (P41180 whole entry): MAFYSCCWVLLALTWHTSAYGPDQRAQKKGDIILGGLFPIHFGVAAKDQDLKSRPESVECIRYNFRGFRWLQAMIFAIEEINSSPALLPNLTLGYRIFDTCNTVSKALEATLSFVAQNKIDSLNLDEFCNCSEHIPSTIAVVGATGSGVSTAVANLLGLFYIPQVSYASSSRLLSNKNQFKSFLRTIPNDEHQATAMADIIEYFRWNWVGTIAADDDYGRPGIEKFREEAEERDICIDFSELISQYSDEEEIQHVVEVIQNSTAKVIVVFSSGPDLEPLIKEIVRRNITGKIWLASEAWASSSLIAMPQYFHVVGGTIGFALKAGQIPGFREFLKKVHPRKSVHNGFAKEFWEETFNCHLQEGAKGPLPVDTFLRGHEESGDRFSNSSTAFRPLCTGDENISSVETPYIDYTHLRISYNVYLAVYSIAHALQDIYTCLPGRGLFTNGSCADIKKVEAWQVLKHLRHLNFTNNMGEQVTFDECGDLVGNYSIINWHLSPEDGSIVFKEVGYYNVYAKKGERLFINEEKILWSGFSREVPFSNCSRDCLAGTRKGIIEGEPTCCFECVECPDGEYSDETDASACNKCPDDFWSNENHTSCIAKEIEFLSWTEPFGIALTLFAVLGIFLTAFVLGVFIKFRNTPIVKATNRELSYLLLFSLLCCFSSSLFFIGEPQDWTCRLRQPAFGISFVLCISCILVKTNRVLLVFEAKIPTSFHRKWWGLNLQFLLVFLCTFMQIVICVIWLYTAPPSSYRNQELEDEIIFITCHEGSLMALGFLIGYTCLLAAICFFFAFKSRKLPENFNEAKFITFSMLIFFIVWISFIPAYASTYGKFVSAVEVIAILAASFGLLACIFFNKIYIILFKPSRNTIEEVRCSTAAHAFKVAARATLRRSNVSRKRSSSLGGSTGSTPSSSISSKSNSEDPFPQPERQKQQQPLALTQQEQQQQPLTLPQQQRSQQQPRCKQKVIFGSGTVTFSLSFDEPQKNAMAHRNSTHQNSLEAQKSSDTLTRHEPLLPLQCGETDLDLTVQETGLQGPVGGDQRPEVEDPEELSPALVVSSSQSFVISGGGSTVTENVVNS
Summary of the method: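 Membranes from HEK293 4.0-7 cells stably expressing human CaR (4-10 µg) in 50 mM Tris-HCl pH 7.4, 1 mM EDTA, 3 mM MgCl2, 0.1% gelatin, 10% EtOH. Incubated with 2 nM 3H antagonist or 3H calcimimetic ligand for 30 min at 4 °C, then filtered onto PEI-treated GF/C and counted by scintillation. Nonspecific binding taken with 100-fold excess of unlabeled homologous ligand.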

[3] = target: Sodium-dependent dopamine transporter (Homo sapiens, UniProt Q01959); experiment: Binding affinity to dopamine transporter
Sequence of Sodium-dependent dopamine transporter (Q01959 whole entry): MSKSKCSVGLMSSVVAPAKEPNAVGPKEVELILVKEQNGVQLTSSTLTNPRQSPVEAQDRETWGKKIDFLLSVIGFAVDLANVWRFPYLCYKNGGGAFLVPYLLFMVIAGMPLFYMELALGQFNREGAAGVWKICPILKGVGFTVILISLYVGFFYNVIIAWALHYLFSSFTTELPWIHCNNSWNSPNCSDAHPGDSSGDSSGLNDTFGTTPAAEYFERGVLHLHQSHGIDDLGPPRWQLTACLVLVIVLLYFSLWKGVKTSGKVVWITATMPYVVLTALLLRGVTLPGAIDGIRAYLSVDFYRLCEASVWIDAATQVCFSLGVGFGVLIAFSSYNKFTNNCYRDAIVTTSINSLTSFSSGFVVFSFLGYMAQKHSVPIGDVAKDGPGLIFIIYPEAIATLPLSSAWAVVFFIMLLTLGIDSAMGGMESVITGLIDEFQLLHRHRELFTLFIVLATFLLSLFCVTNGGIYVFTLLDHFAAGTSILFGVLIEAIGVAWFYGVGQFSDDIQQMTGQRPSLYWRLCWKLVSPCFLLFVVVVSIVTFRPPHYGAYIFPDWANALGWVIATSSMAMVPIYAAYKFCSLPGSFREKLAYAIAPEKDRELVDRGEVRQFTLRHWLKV

[4] = target: Sodium-dependent serotonin transporter (Homo sapiens, UniProt P31645); experiment: Binding affinity to serotonin transporter
Sequence of Sodium-dependent serotonin transporter (P31645 whole entry): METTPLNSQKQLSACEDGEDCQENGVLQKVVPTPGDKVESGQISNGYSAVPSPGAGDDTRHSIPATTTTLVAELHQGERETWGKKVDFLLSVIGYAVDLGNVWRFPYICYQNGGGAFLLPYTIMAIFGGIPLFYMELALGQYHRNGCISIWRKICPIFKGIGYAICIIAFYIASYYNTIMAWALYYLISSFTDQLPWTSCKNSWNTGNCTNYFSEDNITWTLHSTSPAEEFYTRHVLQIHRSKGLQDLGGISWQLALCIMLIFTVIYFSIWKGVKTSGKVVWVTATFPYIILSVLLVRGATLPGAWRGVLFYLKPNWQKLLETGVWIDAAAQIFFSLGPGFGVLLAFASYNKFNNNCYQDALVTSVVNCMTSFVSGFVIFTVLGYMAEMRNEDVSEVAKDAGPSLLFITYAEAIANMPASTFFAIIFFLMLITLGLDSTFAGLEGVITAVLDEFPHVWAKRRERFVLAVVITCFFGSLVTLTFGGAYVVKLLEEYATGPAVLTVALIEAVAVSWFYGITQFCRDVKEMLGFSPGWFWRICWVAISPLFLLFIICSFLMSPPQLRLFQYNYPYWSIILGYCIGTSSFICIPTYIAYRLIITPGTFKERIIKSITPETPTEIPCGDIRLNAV

[5] = target: Sodium-dependent noradrenaline transporter (Homo sapiens, UniProt P23975); experiment: Binding affinity to norepinephrine transporter
Sequence of Sodium-dependent noradrenaline transporter (P23975 whole entry): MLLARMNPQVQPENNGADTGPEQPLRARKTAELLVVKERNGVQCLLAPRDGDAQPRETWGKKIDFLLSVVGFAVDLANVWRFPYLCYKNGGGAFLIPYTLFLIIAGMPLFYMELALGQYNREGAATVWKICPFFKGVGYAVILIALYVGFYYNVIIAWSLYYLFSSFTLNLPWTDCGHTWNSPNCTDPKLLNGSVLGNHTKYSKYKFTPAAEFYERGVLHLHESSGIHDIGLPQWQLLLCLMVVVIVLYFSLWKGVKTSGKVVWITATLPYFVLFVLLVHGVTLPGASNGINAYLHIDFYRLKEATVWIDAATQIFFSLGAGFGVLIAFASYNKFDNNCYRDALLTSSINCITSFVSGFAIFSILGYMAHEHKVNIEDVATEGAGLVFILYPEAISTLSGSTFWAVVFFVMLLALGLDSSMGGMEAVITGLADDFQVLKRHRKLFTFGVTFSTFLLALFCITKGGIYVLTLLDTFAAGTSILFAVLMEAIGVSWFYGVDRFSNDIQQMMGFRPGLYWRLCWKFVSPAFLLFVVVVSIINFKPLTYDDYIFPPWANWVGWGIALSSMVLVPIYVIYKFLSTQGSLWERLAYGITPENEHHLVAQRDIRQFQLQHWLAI

Cytochrome P450 2D6 = Cytochrome P450 2D6 (Homo sapiens, UniProt P10635); experiment: Binding affinity to CYP2D6; assay type: ADME
Sequence of Cytochrome P450 2D6 (P10635 whole entry): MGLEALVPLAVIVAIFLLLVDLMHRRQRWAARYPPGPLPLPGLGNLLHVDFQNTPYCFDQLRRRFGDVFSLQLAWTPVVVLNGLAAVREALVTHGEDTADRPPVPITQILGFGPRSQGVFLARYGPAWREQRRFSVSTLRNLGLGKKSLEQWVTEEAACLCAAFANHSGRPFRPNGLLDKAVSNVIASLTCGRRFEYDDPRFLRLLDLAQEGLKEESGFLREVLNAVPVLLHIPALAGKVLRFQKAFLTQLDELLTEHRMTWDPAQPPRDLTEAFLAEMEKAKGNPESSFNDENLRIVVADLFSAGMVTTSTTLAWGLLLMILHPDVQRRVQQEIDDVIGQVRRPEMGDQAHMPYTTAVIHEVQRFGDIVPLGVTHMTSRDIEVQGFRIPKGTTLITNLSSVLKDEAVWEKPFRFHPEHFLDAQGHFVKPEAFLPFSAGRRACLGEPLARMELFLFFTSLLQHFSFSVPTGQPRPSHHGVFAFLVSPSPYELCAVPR

[6] = target: Beta-3 adrenergic receptor (Homo sapiens, UniProt P13945); experiment: Binding affinity to beta3 adrenoceptor
Sequence of Beta-3 adrenergic receptor (P13945 whole entry): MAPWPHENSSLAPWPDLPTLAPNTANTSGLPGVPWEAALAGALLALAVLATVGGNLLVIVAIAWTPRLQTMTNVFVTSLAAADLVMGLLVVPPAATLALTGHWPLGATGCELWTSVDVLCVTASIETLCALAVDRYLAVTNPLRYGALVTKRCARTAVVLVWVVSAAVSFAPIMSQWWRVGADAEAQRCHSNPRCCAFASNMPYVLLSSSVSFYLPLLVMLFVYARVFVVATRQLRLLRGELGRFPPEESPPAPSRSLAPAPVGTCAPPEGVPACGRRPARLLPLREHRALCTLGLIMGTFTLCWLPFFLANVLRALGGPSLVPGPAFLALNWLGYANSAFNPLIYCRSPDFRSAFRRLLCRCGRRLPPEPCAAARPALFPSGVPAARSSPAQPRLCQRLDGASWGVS

[7] = target: Beta-2 adrenergic receptor (Homo sapiens, UniProt P07550); experiment: Binding affinity to beta2 adrenoceptor
Sequence of Beta-2 adrenergic receptor (P07550 whole entry): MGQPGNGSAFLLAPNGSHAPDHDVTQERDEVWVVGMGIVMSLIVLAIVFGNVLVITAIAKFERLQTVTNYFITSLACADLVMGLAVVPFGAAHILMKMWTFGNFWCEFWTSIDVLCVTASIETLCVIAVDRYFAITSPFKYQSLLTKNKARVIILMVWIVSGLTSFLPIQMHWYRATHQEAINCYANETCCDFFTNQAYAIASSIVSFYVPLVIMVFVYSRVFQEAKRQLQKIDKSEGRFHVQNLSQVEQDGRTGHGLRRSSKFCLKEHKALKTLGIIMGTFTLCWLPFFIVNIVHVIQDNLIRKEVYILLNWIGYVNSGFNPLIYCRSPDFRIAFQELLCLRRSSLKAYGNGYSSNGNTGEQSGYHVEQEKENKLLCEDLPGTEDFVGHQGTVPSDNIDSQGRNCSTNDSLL

[8] = target: Beta-1 adrenergic receptor (Homo sapiens, UniProt P08588); experiment: Binding affinity to beta-1 adrenoceptor
Sequence of Beta-1 adrenergic receptor (P08588 whole entry): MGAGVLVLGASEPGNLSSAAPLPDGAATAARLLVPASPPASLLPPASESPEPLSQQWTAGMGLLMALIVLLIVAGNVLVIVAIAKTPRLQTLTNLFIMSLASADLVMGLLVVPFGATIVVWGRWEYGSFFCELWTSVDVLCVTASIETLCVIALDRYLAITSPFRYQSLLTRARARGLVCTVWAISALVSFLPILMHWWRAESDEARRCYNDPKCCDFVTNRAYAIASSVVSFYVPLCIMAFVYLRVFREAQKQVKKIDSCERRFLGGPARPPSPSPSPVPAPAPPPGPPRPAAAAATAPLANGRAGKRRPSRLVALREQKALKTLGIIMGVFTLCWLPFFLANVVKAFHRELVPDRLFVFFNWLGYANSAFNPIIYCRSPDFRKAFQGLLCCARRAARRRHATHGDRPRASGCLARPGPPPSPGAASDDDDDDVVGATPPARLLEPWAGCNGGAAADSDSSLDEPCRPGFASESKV

[9] = Tmax in human; assay type: ADME, organism-based; settings: in vivo
[10] = Clearance in women; assay type: ADME, organism-based; settings: female, human, in vivo
[11] = Clearance in men; assay type: ADME, organism-based; settings: male, human, in vivo
[12] = Volume of distribution in human; assay type: ADME, organism-based; settings: in vivo
[13] = target: Voltage-gated inwardly rectifying potassium channel KCNH2 (Homo sapiens, UniProt Q12809); experiment: Binding affinity to human ERG
Sequence of Voltage-gated inwardly rectifying potassium channel KCNH2 (Q12809 whole entry): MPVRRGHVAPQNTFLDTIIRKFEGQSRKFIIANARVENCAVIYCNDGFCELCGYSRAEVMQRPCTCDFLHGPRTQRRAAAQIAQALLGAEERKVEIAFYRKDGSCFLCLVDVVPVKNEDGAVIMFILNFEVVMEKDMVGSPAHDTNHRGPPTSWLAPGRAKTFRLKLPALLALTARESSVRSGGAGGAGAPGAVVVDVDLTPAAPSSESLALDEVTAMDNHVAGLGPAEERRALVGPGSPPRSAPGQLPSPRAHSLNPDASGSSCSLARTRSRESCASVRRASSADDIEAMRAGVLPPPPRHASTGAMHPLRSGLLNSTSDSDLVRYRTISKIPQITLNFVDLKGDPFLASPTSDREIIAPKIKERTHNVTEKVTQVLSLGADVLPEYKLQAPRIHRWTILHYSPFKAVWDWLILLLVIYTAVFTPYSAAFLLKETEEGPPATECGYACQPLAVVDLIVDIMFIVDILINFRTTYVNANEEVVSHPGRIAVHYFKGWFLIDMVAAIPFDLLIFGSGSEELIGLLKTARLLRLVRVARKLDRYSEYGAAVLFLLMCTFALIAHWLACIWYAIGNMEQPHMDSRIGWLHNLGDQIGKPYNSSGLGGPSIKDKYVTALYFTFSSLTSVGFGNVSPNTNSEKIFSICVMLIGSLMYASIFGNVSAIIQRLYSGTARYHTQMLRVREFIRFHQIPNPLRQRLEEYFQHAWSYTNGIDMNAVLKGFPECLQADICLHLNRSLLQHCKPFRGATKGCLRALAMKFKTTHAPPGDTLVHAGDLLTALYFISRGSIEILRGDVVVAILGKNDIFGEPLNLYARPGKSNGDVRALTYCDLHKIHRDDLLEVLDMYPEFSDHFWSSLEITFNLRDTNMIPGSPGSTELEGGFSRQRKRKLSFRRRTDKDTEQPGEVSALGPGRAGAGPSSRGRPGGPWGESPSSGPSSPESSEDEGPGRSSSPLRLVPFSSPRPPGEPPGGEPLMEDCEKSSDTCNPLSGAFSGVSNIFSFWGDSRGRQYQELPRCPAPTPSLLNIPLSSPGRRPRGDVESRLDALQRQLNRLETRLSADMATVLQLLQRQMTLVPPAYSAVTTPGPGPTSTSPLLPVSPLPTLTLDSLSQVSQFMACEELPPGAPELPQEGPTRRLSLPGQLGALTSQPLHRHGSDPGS

Rattus norvegicus [14] = experiment: Increase in plasma parathyroid hormone level in normal conscious rat at 10 umol/kg, iv by immunoradiometric assay; assay type: functional, organism-based
Summary of the method: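 Normal conscious rats were given a single iv injection of 10 µmol/kg. Plasma PTH was measured over time by rat PTH(1-34) immunoradiometric assay, n = 6/group, mean ± SE.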

[15] = Oral bioavailability in rat; assay type: ADME, organism-based; settings: in vivo
Rattus norvegicus [16] = organism: Rattus norvegicus; experiment: Clearance in rat; assay type: ADME, organism-based; settings: in vivo
[17] = Half life in rat; assay type: ADME, organism-based; settings: in vivo
[18] = Volume of distribution in rat; assay type: ADME, organism-based; settings: in vivo
[19] = Increase in parathyroid hormone release in bovine parathyroid cells; assay type: functional, cell-based; settings: Bos taurus
Rattus norvegicus [20] = experiment: Increase of new bone formation in ovariectomized postmenopausal osteoporosis Sprague-Dawley rat model at 100 umol/kg, po for 5 weeks; assay type: functional, organism-based
Rattus norvegicus [21] = experiment: Increase of resorption of old bone in ovariectomized postmenopausal osteoporosis Sprague-Dawley rat model at 100 umol/kg, po for 5 weeks; assay type: functional, organism-based
Rattus norvegicus [22] = experiment: Effect on net increase in bone mass in ovariectomized postmenopausal osteoporosis Sprague-Dawley rat model at 100 umol/kg, po for 5 weeks; assay type: functional, organism-based
Rattus norvegicus [23] = experiment: Increase of bone mass in ovariectomized postmenopausal osteoporosis Sprague-Dawley rat model at 5 ug/kg, po for 5 weeks; assay type: functional, organism-based
Rattus norvegicus [24] = experiment: Increase of bone mass in 17-beta-estradiol-treated ovariectomized postmenopausal osteoporosis Sprague-Dawley rat model at 100 umol/kg, po for 5 weeks; assay type: functional, organism-based

## COc1ccc(CC(C)(C)NCC(O)COc2ccccc2Cl)cc1 (racemic)
[1]
  IC50: 490 nM
[2]
  IC50: 1000 nM

## CC(C)(Cc1ccccc1)NCC(O)COc1ccccc1 (racemic)
[1]
  IC50: 2300 nM

## COc1ccc(CC(C)(C)NCC(O)COC(C)C)cc1 (racemic)
[1]
  IC50: 6400 nM
[2]
  IC50: 10000 nM

## COc1ccc(C(C)(C)CNCC(O)COc2ccccc2)cc1 (racemic)
[1]
  IC50: > 100000 nM
[2]
  IC50: > 10000 nM

## COc1ccc(CCNCC(O)COc2ccccc2)cc1 (racemic)
[1]
  IC50: > 100000 nM
[2]
  IC50: > 10000 nM

## COc1ccc(CC(C)(C)NCC(COc2cccc(Cl)c2Cl)OC)cc1 (racemic)
[1]
  IC50: > 3000 nM
[2]
  IC50: 950 nM

## CCCCOCC(O)CNC(C)(C)Cc1ccc(OC)cc1 (racemic)
[1]
  IC50: 2200 nM
[2]
  IC50: 3200 nM

## COc1ccc(CC(C)(C)NCC(O)COc2ccccc2C#N)cc1 (racemic)
[1]
  IC50: 45 nM
[2]
  IC50: 140 nM
[3]
  IC50: 300 nM
[4]
  IC50: 21 nM
[5]
  IC50: 300 nM
Cytochrome P450 2D6
  IC50: 36 nM
[6]; read-out: EC50
  EC50: 20 nM
[7]
  IC50: 21 nM
[8]
  EC50: Not Active

## COc1ccc(CC(C)(C)N(C)CC(O)COc2cccc(Cl)c2Cl)cc1 (racemic)
[1]
  IC50: > 3000 nM
[2]
  IC50: 2300 nM

## CCCOCC(O)CNC(C)(C)Cc1ccc(OC)cc1 (racemic)
[1]
  IC50: 16000 nM
[2]
  IC50: 7000 nM

## CC[C@H](C)[C@H](NC(=O)[C@H](CCC(=O)O)NC(=O)[C@H](CO)NC(=O)[C@@H](NC(=O)[C@@H](N)CO)C(C)C)C(=O)N[C@@H](CCC(N)=O)C(=O)N[C@@H](CC(C)C)C(=O)N[C@@H](CCSC)C(=O)N[C@@H](Cc1cnc[nH]1)C(=O)N[C@@H](CC(N)=O)C(=O)N[C@@H](CC(C)C)C(=O)NCC(=O)N[C@@H](CCCCN)C(=O)N[C@@H](Cc1cnc[nH]1)C(=O)N[C@@H](CC(C)C)C(=O)N[C@@H](CC(N)=O)C(=O)N[C@@H](CO)C(=O)N[C@@H](CCSC)C(=O)N[C@@H](CCC(=O)O)C(=O)N[C@@H](CCCN=C(N)N)C(=O)N[C@H](C(=O)N[C@@H](CCC(=O)O)C(=O)N[C@@H](Cc1c[nH]c2ccccc12)C(=O)N[C@@H](CC(C)C)C(=O)N[C@@H](CCCN=C(N)N)C(=O)N[C@@H](CCCCN)C(=O)N[C@@H](CCCCN)C(=O)N[C@@H](CC(C)C)C(=O)N[C@@H](CCC(N)=O)C(=O)N[C@@H](CC(=O)O)C(=O)N[C@H](C(=O)N[C@@H](Cc1cnc[nH]1)C(=O)N[C@@H](CC(N)=O)C(=O)N[C@@H](Cc1ccccc1)C(=O)O)C(C)C)C(C)C [TERIPARATIDE]
[9]
  Tmax: ≤ 0.5 h
[10]
  clearance: 1030 mL/min
[11]
  clearance: 1570 mL/min
[12]
  Vd: 0.12 L/kg

## COc1ccc(CC(C)(C)NCC(O)COc2cccc(Cl)c2)cc1 (racemic)
[1]
  IC50: 470 nM
[2]
  IC50: 1000 nM

## COc1ccc(CC(C)(C)NCCCOc2cccc(Cl)c2Cl)cc1
[1]
  IC50: 2500 nM
[2]
  IC50: 930 nM

## COc1ccc(CC(C)(C)NCC(O)COc2cccc(Cl)c2C#N)cc1 (racemic)
[1]
  IC50: 38 nM
[2]
  IC50: 70 nM
[3]
  IC50: 1100 nM
[4]
  IC50: 34 nM
[5]
  IC50: 1000 nM
Cytochrome P450 2D6
  IC50: 76 nM
[13]
  IC50: 3600 nM
[6]
  EC50: Not Active
[7]
  IC50: 23 nM
[8]
  EC50: Not Active

## COc1ccc(CC(C)(C)NCC(O)COc2cccc(Cl)c2Cl)cc1 (racemic)
[1]
  IC50: 45 nM
[2]
  IC50: 200 nM
[6]; read-out: EC50
  EC50: 200 nM
[7]
  IC50: 21 nM

## COc1ccc(CC(C)(C)NCC(O)COc2ccccc2)cc1 (racemic)
[1]
  IC50: 2300 nM
[2]
  IC50: 2300 nM

## COc1ccc(CC(C)(C)NC[C@@H](O)COc2cccc(Cl)c2Cl)cc1
[1]
  IC50: 38 nM
[2]
  IC50: 68 nM
[6]
  EC50: Not Active
[7]
  IC50: 300 nM

## COc1ccc(CC(C)(C)NC[C@H](O)COc2cccc3[nH]c(=O)[nH]c23)cc1
[1]
  IC50: 11000 nM
[2]
  IC50: 31800 nM
[3]
  IC50: 1200 nM
[4]
  IC50: 61 nM
[5]
  IC50: 600 nM
Cytochrome P450 2D6
  IC50: 1260 nM
[13]
  IC50: 11800 nM
[6]; read-out: EC50
  EC50: 7 nM
[7]
  IC50: 1.3 nM
[8]; read-out: EC50
  EC50: 3 nM

## CC(C)(Cc1ccc2ccccc2c1)NC[C@@H](O)COc1cccc(Cl)c1C#N.Cl
[1]
  IC50: 43 nM
[2]
  IC50: 3 nM
[3]
  IC50: 200 nM
[4]
  IC50: 2 nM
[5]
  IC50: 200 nM
Cytochrome P450 2D6
  IC50: 45 nM
[13]
  IC50: 3000 nM
Rattus norvegicus [14]
  Activity: Active
[15]
  bioavailability: 11%
Rattus norvegicus [16]
  clearance: 74 mL/min/kg
[17]
  half-life: 2 h
[18]
  Vd: 11 L/kg
[19]
  EC50: 41 nM
Rattus norvegicus [20]
  Activity: Active
Rattus norvegicus [21]
  Activity: Active
Rattus norvegicus [22]
  Activity: Active
Rattus norvegicus [23]
  Activity: Active
Rattus norvegicus [24]
  Activity: Active
[6]
  EC50: Not Active
[7]
  IC50: 4300 nM
[8]
  EC50: Not Active

## COc1ccc(CCC(C)(C)NCC(O)COc2ccccc2)cc1 (racemic)
[1]
  IC50: 13000 nM
[2]
  IC50: 2780 nM

## COc1ccc(CC(C)(C)NCC(O)COc2ccccc2OC)cc1 (racemic)
[1]
  IC50: 15600 nM
[2]
  IC50: 3500 nM

## COc1ccc(CC(C)(C)NCC(O)COc2ccc3ccccc3c2)cc1 (racemic)
[1]
  IC50: 1400 nM
[2]
  IC50: 1300 nM

## COc1ccc(CC(C)(C)NC[C@H](O)COc2cccc(Cl)c2Cl)cc1
[1]
  IC50: 340 nM
[2]
  IC50: 300 nM
[6]; read-out: EC50
  EC50: 200 nM
[7]
  IC50: 1 nM

## COc1ccc(CC(C)NCC(O)COc2ccccc2)cc1 (racemic)
[1]
  IC50: > 100000 nM
[2]
  IC50: > 10000 nM

## COc1ccc(C(C)(C)NCC(O)COc2ccccc2)cc1 (racemic)
[1]
  IC50: > 100000 nM
[2]
  IC50: > 10000 nM
